Read-outs that look alike come from different tables or passages of the source.
Assays:
PNPLA2 = assay: RT-PCR, PNPLA2 mRNA in ARPE-19; type: cell-based, human; settings: H2O2 200, 400, 500, 600, 800 μM plus 10 ng/mL TNF-α, 8 hours, relative to 18S, duplicate wells
Summary of the method: (§1)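 Confluent ARPE-19 cells were starved in 0.5% serum for 8 h, then treated with H₂O₂ plus TNF-α. Total RNA was purified on silica columns, and 1 μg was reverse transcribed with SuperScript III. mRNA was measured by semiquantitative real-time RT-PCR with gene-specific primers and 18S primers as internal control.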

5-LOX = assay: Immunoblot, 5-LOX protein in ARPE-19 lysates; type: cell-based, human; settings: H2O2 plus 10 ng/mL TNF-α, 8 hours
Summary of the method: (§2)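 ARPE-19 cells (passages 27–40) were grown in DMEM/F-12 with 10% FBS at 37°C, 5% CO₂ to confluency and starved in 0.5% serum for 8 h. They were then exposed to graded H₂O₂ with 10 ng/mL TNF-α for 8 h. Total lysates were run on SDS-PAGE and immunoblotted, then stripped and reprobed for β-tubulin as loading control. Duplicate wells; each experiment at least twice.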

PEDF-R = assay: Immunoblot, PEDF-R protein in ARPE-19 lysates; type: cell-based, human; settings: H2O2 plus 10 ng/mL TNF-α, 8 hours
Summary of the method: as §2

ARPE-19 cells [1] = assay: Cell viability; type: cell-based, human
Summary of the method: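 ARPE-19 cells (passages 27–40; DMEM/F-12, 10% FBS, 37°C, 5% CO₂) were plated at 2 × 10⁴ cells/well and grown to confluence (72 h). After 8 h starvation in 0.5% serum, cells received increasing H₂O₂ plus TNF-α (10 ng/mL), with or without test peptide, for 16 h. Relative live-cell numbers came from intracellular ATP luminescence; each point is the mean of duplicate wells.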

ARPE-19 cells [2] = settings: cited from earlier work
ARPE-19 cells [3] = assay: Pyknotic nuclei counting; type: cell-based, human; settings: 600 μM H2O2, 16 hours, Hoechst stain
Summary of the method: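 ARPE-19 cells were serum-starved, then treated with 600 μM H₂O₂ and test peptide together for 16 h. Cells were fixed in methanol (15 min, RT) and stained with 5 μM Hoechst in PBS (15 min, RT). Five random fields per well were imaged, and pyknotic nuclei were counted as a percentage of total cells.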

primary pig RPE cells [4] = assay: Cell viability; type: cell-based; settings: 50-250 μM H2O2, 10 ng/mL TNF-α
Summary of the method: (§3)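 Primary pig RPE cultures plated at 2 × 10⁴ cells/well (96-well) and grown to confluence (72 h), then exposed to H₂O₂ with TNF-α (10 ng/mL) and test peptide for the indicated time. Live cells were measured as intracellular ATP luminescence (CellTiter-Glo) and dead cells as dead-cell protease luminescence (CytoTox-Glo), with lysis reagent added for total-cell signal. Relative cell numbers are from duplicate wells.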

ALOX5 = assay: RT-PCR, ALOX5 mRNA in ARPE-19; type: cell-based, human; settings: H2O2 200, 400, 500, 600, 800 μM plus 10 ng/mL TNF-α, 8 hours, relative to 18S, duplicate wells
Summary of the method: as §1

ARPE-19 cells [5] = assay: Detection of reactive oxygen species; type: cell-based, human; settings: increasing H2O2 with or without 10 ng/mL TNF-α
Summary of the method: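 Confluent ARPE-19 cells in 96-well black plates were serum-starved (0.5% serum, 8 h), then given increasing H₂O₂ with or without 10 ng/mL TNF-α, plus test peptide. CellRox Green was added 30 min before the end point, and fluorescence was read at ex 485/em 520 nm. Triplicate wells per point; each experiment was run twice.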

PEDF = settings: peptides from Leu159-Met325 of PEDF-R; cited from earlier work
primary pig RPE cells [6] = assay: Cell death; type: cell-based; settings: pig primary RPE; H2O2/TNF-α
Summary of the method: as §3

ARPE-19 cells [7] = assay: Cell death; type: cell-based, human; settings: for Number of dead cells under oxidative stress: H2O2 (600 μM for SCR comparison), dead cell protease activity
Summary of the method: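 ARPE-19 cells (passages 27–40) grown in DMEM/F-12 with 10% FBS at 37°C, 5% CO₂, plated at 2 × 10⁴ cells/well (96-well) and cultured to confluency (72 h). Serum-starved 8 h in 0.5% serum, then exposed 16 h to H₂O₂ (600 μM for scrambled-control comparison) plus TNF-α (10 ng/mL) with test peptides. Dead-cell protease activity read by CytoTox-Glo; duplicate wells ± SD.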

PEDF-R (PNPLA2) = settings: cited from earlier work
human recombinant 5-LOX = assay: His-tag pull-down assay, 5-LOX and PEDF-R; type: binding; settings: 5-LOX 250 ng, PEDF-R ∼350 and 700 ng, 0.1 M sodium phosphate, 50 mM NaCl, 0.1% NP-40, 4°C, 2 hours, Ni-NTA, Western blot

Molecule: OO [H2O2]
- PNPLA2 mRNA level (PNPLA2): decreased the levels of PNPLA2
- 5-LOX protein level (5-LOX): paralleled those for expression of their respective genes
- PEDF-R protein level (PEDF-R): paralleled those for expression of their respective genes
- Relative cell numbers with increasing H2O2 (ARPE-19 cells [1]; 100-1000 μM H2O2, 10 ng/mL TNF-α, 16 hours): concentration-dependent decrease in cell numbers
- Death mechanism of ARPE-19 cells (ARPE-19 cells [2]; 400 and 600 μM H2O2): apoptosis
- Death mechanism of ARPE-19 cells (ARPE-19 cells [2]; H2O2 higher than 600 μM): necrosis
- Death mechanism of ARPE-19 cells (ARPE-19 cells [2]; TNF-α (10 ng/mL) and 400 to 800 μM H2O2): apoptotic mechanism via caspase activation
- Pyknotic nuclei level (ARPE-19 cells [3]): resulted in an increase
- Relative cell numbers with increasing H2O2 (primary pig RPE cells [4]): concentration-dependent decrease in cell numbers
- ALOX5 mRNA level (ALOX5): remained unchanged

Molecule: TNF-α
- ROS production, presence versus absence of TNF-α (ARPE-19 cells [5]): comparable under both conditions

Molecule: E5b: PEDF-R peptide Ile^193-Leu^232, overlapping P1 (ICPQDSSTNIHELRVTNTSIQFNLRNLYRLSKALFPPEPL)
- PEDF-binding affinity (PEDF): retain the PEDF-binding affinity of PEDF-R
- Protection from oxidative stress-induced cell death (summary) (primary pig RPE cells [6]): protected ARPE-19 and pig primary RPE cells from oxidative stress–induced cell death in a specific and concentration-dependent fashion
- Cell viability under oxidative stress (ARPE-19 cells [1]; H2O2/TNF-α, ATP live cell biomarker, duplicate wells): promoted cell viability
- Pyknotic nuclei level (ARPE-19 cells [3]): resulted in a decrease of pyknotic nuclei level
- Number of dead cells under oxidative stress (ARPE-19 cells [7]): decreased cell death of RPE cells undergoing oxidative stress
- Protection from oxidative stress-induced cell death (summary) (ARPE-19 cells [7]; H2O2/TNF-α): protected ARPE-19 and pig primary RPE cells from oxidative stress–induced cell death in a specific and concentration-dependent fashion

Molecule: H-KRLQFEPRNYPSLLSTALPNILFRRLGGKFQDMRELCVYL-OH [SCR]
- Number of dead cells under oxidative stress (ARPE-19 cells [7]): did not decrease the number of dead cells

B1: perilipin 5: protein that inhibits PEDF-R (PNPLA2) activity (protein, UniProt Q00G26 1-463, looked up)
Perilipin-5: MSEEEAAQIPRSSVWEQDQQNVVQRVVALPLVRATCTAVCDVYSAAKDRHPLLGSACRLAENCVCGLTTRALDHAQPLLEHLQPQLATMNSLACRGLDKLEEKLPFLQQPSETVVTSAKDVVASSVTGVVDLARRGRRWSVELKRSVSHAVDVVLEKSEELVDHFLPMTEEELAALAAEAEGPEVGSVEDQRRQQGYFVRLGSLSARIRHLAYEHSVGKLRQSKHRAQDTLAQLQETLELIDHMQCGVTPTAPACPGKVHELWGEWGQRPPESRRRSQAELETLVLSRSLTQELQGTVEALESSVRGLPAGAQEKVAEVRRSVDALQTAFADARCFRDVPAAALAEGRGRVAHAHACVDELLELVVQAVPLPWLVGPFAPILVERPEPLPDLADLVDEVIGGPDPRWAHLDWPAQQRAWEAEHRDGSGNGDGDRMGVAGDICEQEPETPSCPVKHTLMPELDF
- Effect on PEDF-R (PNPLA2) enzyme activity (PEDF-R (PNPLA2)): inhibited

B2: CGI-58: protein that stimulates PEDF-R (PNPLA2) activity (protein, UniProt Q8WTS1 2-349, looked up)
1-acylglycerol-3-phosphate …: AAEEEEVDSADTGERSGWLTGWLPTWCPTSISHLKEAEEKMLKCVPCTYKKEPVRISNGNKIWTLKFSHNISNKTPLVLLHGFGGGLGLWALNFGDLCTNRPVYAFDLLGFGRSSRPRFDSDAEEVENQFVESIEEWRCALGLDKMILLGHNLGGFLAAAYSLKYPSRVNHLILVEPWGFPERPDLADQDRPIPVWIRALGAALTPFNPLAGLRIAGPFGLSLVQRLRPDFKRKYSSMFEDDTVTEYIYHCNVQTPSGETAFKNMTIPYGWAKRPMLQRIGKMHPDIPVSVIFGARSCIDGNSGTSIQSLRPHSYVKTIAILGAGHYVYADQPEEFNQKVKEICDTVD
- Effect on PEDF-R (PNPLA2) enzyme activity (PEDF-R (PNPLA2)): stimulated

B3: PEDF: pigment epithelium-derived factor, stimulates PEDF-R (protein, UniProt P36955 20-418, looked up)
Pigment epithelium-derived …: QNPASPPEEGSPDPDSTGALVEEEDPFFKVPVNKLAAAVSNFGYDLYRVRSSTSPTTNVLLSPLSVATALSALSLGAEQRTESIIHRALYYDLISSPDIHGTYKELLDTVTAPQKNLKSASRIVFEKKLRIKSSFVAPLEKSYGTRPRVLTGNPRLDLQEINNWVQAQMKGKLARSTKEIPDEISILLLGVAHFKGQWVTKFDSRKTSLEDFYLDEERTVRVPMMSDPKAVLRYGLDSDLSCKIAQLPLTGSMSIIFFLPLKVTQNLTLIEESLTSEFIHDIDRELKTVQAVLTVPKLKLSYEGEVTKSLQEMKLQSLFDSPDFSKITGKPIKLTQVEHRAGFEWNEDGAGTTPSPGLQPAHLTFPLDYHLNQPFIFVLRDTDTGALLFIGKILDPRGP
- Effect on PEDF-R (PNPLA2) enzyme activity (PEDF-R (PNPLA2)): stimulated

B4: G0S2: G(0)/G(1) switch gene 2, inhibits PEDF-R (PNPLA2) (protein, UniProt P27469 1-103, looked up)
G0/G1 switch protein 2: METVQELIPLAKEMMAQKRKGKMVKLYVLGSVLALFGVVLGLMETVCSPFTAARRLRDQEAAVAELQAALERQALQKQALQEKGKQQDTVLGGRALSNRQHAS
- Effect on PEDF-R (PNPLA2) enzyme activity (PEDF-R (PNPLA2)): inhibited

B5: His6-tag-PEDF-R: human recombinant His6/Xpress-tagged PEDF-R made by cell-free in vitro protein synthesis (protein)
chain: MFPREKTWNISFAGCGFLGVYYVGVASCLREHAPFLVANATHIYGASAGALTATALVTGVCLGEAGAKFIEVSKEARKRFLGPLHPSFNLVKIIRSFLLKVLPADSHEHASGRLGISLTRVSDGENVIISHFNSKDELIQANVCSGFIPVYCGLIPPSLQGVRYVDGGISDNLPLYELKNTITVSPFSGESDICPQDSSTNIHELRVTNTSIQFNLRNLYRLSKALFPPEPLVLREMCKQGYRDGLRFLQRNGLLNRPNPLLALPPARPHGPEDKDQAVESAQAEDYSQLPGEDHILEHLPARLNEALLEACVEPTDLLTTLSNMLPVRLATAMMVPYTLPLESALSFTIRLLEWLPDVPEDIRWMKEQTGSICQYLVMRAKRKLGRHLPSRLPEQVELRRVQSLPSVPLSCAAYREALPGWMRNNLSLGDALAKWEECQRQLLLGLFCTNVAFPPEALRMRAPADPAPAPADPASPQHQLAGPAPLLSTPAPEARPVIGALGL
modifications: left off: His6, end not stated, kept | Xpress, end not stated, kept
- Bound 5-LOX in pull-down with His6-tag-PEDF-R (human recombinant 5-LOX): proportional increase of bound 5-LOX
- Bound 5-LOX in pull-down with His6-tag-PEDF-R (human recombinant 5-LOX; listed as His6/Xpress-tagged PEDF-R): via ionic interactions
